The subject of data set [1] is Mus musculus. Kind of data set: Hepatotoxicity in BALB/c mouse assessed as changes in serum alanine transaminase level at 50 mg/kg, iv for 2 weeks by GPT kit assay. Type of data set: toxicity, organism-based. The following applies: in vivo, 336 h.
The species entered for data set [2] is Mus musculus. As to the kind of experiment: Activation of calcium-dependent calcineurin phosphatase activity in ionomycin-stimulated BALB/c mouse assessed as production of IL-2 at 1 to 10 uM after 24 hrs by ELISA. The gist of the method: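 Mouse spleen cells, 2 × 10^6/well, stimulated with ionomycin 1 μg/mL and treated with a dose series for 24 h at 37 °C. Media from triplicate wells pooled. IL-2 measured by ELISA and calculated from IL-2 standards.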
In general terms: An ELISA detects its analyte on a solid surface through an enzyme-linked reagent.

Data set [3] deals with Hepatitis C virus. Kind of data set: Antiviral activity against HCV infected in human Huh7.5 cells assessed as inhibition of HCV-specific RNA by qRT-PCR method in presence of IFN-alpha. It counts as functional, organism-based. The conditions noted are these: Hepacivirus hominis; Huh-7.
For data set [4], the species on record is Mus musculus. As to the kind of experiment: Activation of calcium-dependent calcineurin phosphatase activity in ionomycin-stimulated BALB/c mouse splenocytes assessed as dephosphorylation of NFAT1 at 1 to 10 uM preincubated for 20 hrs followed by ionomycin stimulation measured after 4 hrs by Western blot analysis. The gist of the method:
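Mouse splenocytes, 2 × 10^6/well, exposed to compound for 20 h at 37 °C, then ionomycin 1 μg/mL for 4 h. Lysed on ice for 10 min and spun at 19 000g. NFAT phosphorylation status in the supernatant read by Western blot with anti-NFATc1 antibody.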
A general note: Immunoblotting shows a protein as a band on a membrane.

Data set [5] addresses T1, Peptidyl-prolyl cis-trans isomerase A (Homo sapiens, UniProt P62937). As to the kind of experiment: Inhibition of recombinant GST-tagged Cyclophilin A (unknown origin) interaction with HCV GST-tagged NS5A at 2 to 4 uM by GST pulldown assay.
In data set [6] the test system is Hepatitis C virus. Kind of data set: Antiviral activity against recombinant HCV genotype 2a JFH1 infected in human […] for 5 hrs measured on day 3 post infection by luciferase reporter gene assay. It counts as functional, organism-based, Hepacivirus hominis. The following applies: JFH-1, Huh-7. In short, it runs like this:
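Huh7.5 cells infected with JFH1-Luc virus (MOI 0.004) for 5 h at 37 °C with 3-fold serial dilutions of compound. Renilla luciferase read from lysates on day 3 postinfection to derive EC50.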

In data set [7] the test system is Hepatitis C virus. As to the kind of experiment: Antiviral activity against HCV genotype 1b Con1 infected in human Huh7.5 cells assessed as reduction of IL-8 level at 2 uM incubated up to 96 hrs by ELISA. Type of data set: functional, organism-based. The following applies: Hepacivirus hominis, isolate Con1, Huh-7, TDE = time-dependent effect. The gist of the method: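 Con1b replicon cells, 2 × 10^6/well, treated with 2 μM for up to 4 days at 37 °C. Pooled culture media assayed for IL-8 and IFN-α by ELISA.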

Data set [8] concerns Hepatitis C virus. Kind of data set: Antiviral activity against HCV genotype 1b Con1 infected in human Huh7.5 cells assessed as inhibition of NS5B expression in total cell lysate at 2 uM by Western blot analysis. Type of data set: functional, organism-based. The conditions noted are these: Hepacivirus hominis, isolate Con1, Huh-7. In short, it runs like this:
(§1)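 Con1b replicon cells treated with 2 μM. Total lysates, and a membrane fraction prepared by hypotonic buffer, dounce homogenization, 220g spin and then 68 000g for 1 h at 4 °C, analyzed by Western blot for NS5A and NS5B.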

For data set [9], the species on record is Mus musculus. Kind of data set: Inhibition of calcium-dependent calcineurin phosphatase activity in ionomycin-stimulated BALB/c mouse splenocytes assessed as reduction in dephosphorylation of R2 phosphopeptide at 1 to 10 uM preincubated for 20 hrs followed by ionomycin stimulation measured after 4 hrs. The gist of the method: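 Mouse splenocytes (2 × 10^6 cells/well) were incubated with compound for 20 h, then stimulated with 1 μg/mL ionomycin for another 4 h or left unstimulated. Calcineurin activity was measured by dephosphorylation of RII phosphopeptide using a cellular activity kit.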

Data set [10] concerns the target T1, Peptidyl-prolyl cis-trans isomerase A. As to the kind of experiment: Inhibition of human Cyclophilin A interaction with HCV genotype 1b Con1 NS5B in human Huh7.5 cells after 72 hrs by mammalian two-hybrid assay. It counts as cell-based. The conditions noted are these: Huh-7.
For data set [11], the system named is Hepatitis C virus. As to the kind of experiment: Antiviral activity against HCV genotype 1b Con1 infected in human Huh7 cells xenografted in immunodeficient NOD/SCID mouse assessed as inhibition of NS5A expression in liver at 50 mg/kg, ip up to 14 days by DAPI staining based confocal microscopy. It counts as functional, organism-based. The conditions noted are these: Hepacivirus hominis, isolate Con1, Huh-7. The gist of the method: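 Replicon-engrafted NOD/SCID mice, 50 mg/kg ip for 14 days from week 6, n=5. Paraffin liver sections incubated overnight at 4 °C with anti-human hepatocyte (Hep par 1) and anti-NS5A antibodies (1:50). Alexa 488/546 secondaries 1:100 for 2 h, DAPI 5 min, then confocal imaging.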
On the technique in general: Xenograft models place foreign cells or tissue in a host animal.

For data set [12], the system named is Hepatitis C virus. Kind of data set: Antiviral activity against HCV genotype 1b Con1 infected in human Huh7.5 cells assessed as inhibition of NS5A expression in total cell lysate at 2 uM by Western blot analysis. It counts as functional, organism-based. The conditions noted are these: Hepacivirus hominis, isolate Con1, Huh-7. The gist of the method: as §1

A short description of data set [13]: Cytotoxicity against HCV genotype 2a JFH1 infected human Huh7.5 cells expressing GFP-fused NS5A assessed as reduction in cell viability measured 72 hrs post infection by hoechst 33342 staining based confocal microscopy. The arrangement: species or system Huh-7.
Data set [14] is filed under the species Mus musculus. Kind of data set: Activation of calcium-dependent calcineurin phosphatase activity in ionomycin-stimulated BALB/c mouse splenocytes assessed as nuclear translocation of NFAT1 at 5 uM preincubated for 20 hrs followed by ionomycin stimulation measured after 4 hrs by DAPI staining based confocal microscopy. In short, it runs like this: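 Splenocytes were pretreated 20 h, then stimulated with ionomycin 1 μg/mL for 4 h. Fixed in 3.7% formaldehyde, permeabilized with 0.5% Triton X-100, and incubated overnight at 4 °C with anti-NFAT1 (1:100, 3% BSA). Alexa 546 secondary 1:200 for 2 h, DAPI counterstain, then confocal imaging of NFAT1 localization.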

The subject of data set [15] is Hepatitis C virus. As to the kind of experiment: Antiviral activity against HCV genotype 1b Con1 infected in human Huh7.5 cells assessed as stimulation of ISG15 mRNA expression at 2 uM incubated up to 96 hrs by qRT-PCR method. It counts as functional, organism-based. The following applies: Hepacivirus hominis, isolate Con1, Huh-7, TDE = time-dependent effect. The gist of the method: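 mRNA measured by SYBR Green qRT-PCR using the 2^−ΔΔCT method, normalized to GAPDH and expressed as fold change vs controls.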

The subject of data set [16] is Hepatitis C virus. Kind of data set: Antiviral activity against HCV genotype 1b Con1 infected in human Huh7.5 cells assessed as stimulation of OAS1 expression at 2 uM incubated up to 96 hrs by Western blot analysis. It counts as functional, organism-based. The following applies: Hepacivirus hominis, isolate Con1, Huh-7, TDE = time-dependent effect.
Data set [17] concerns Hepatitis C virus. Kind of data set: Antiviral activity against HCV infected in human Huh7.5 cells assessed as inhibition of HCV-specific RNA by qRT-PCR method in presence of telaprevir. Type of data set: functional, organism-based. The conditions noted are these: Hepacivirus hominis; Huh-7.
Data set [18] addresses T1, Peptidyl-prolyl cis-trans isomerase A. As to the kind of experiment: Inhibition of Cyclophilin A in human Huh7.5 cells infected with HCV assessed as reduction in viral RNA replication level at 0.5 to 4 uM by luciferase reporter gene assay. It counts as cell-based. The conditions noted are these: Huh-7. The gist of the method: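 Huh7.5 cells infected with JFH1-Luc (Renilla luciferase reporter) virus at MOI 0.004 for 5 h at 37 °C, with or without test chemicals. Renilla luciferase activity was read from cell lysates on day 3 postinfection.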

Data set [19] relates to Hepatitis C virus. As to the kind of experiment: Antiviral activity against HCV infected in human Huh7.5 cells assessed as inhibition of HCV-specific RNA by qRT-PCR method in presence of ribavirin. It counts as functional, organism-based. The conditions noted are these: Hepacivirus hominis; Huh-7.
Data set [20] is described as follows: Cytotoxicity against HCV infected human Huh7.5 cells assessed as cell death by MTT assay in presence of IFN-alpha. The conditions noted are these: huh-7. It counts as cell-based.
The subject of data set [21] is Hepatitis C virus. As to the kind of experiment: Antiviral activity against HCV genotype 1b Con1 infected in human Huh7.5 cells assessed as inhibition of NS5B expression at 2 uM by DAPI staining based confocal microscopy. Type of data set: functional, organism-based. The conditions noted are these: Hepacivirus hominis, isolate Con1, Huh-7. The gist of the method: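 Con1b replicon cells treated at 2 μM. Stained with Alexa red anti-NS5A and Alexa green anti-NS5B antibodies plus DAPI, then imaged by confocal microscopy for colocalization. Images representative of at least three experiments.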

The source made the active and inactive calls. No cut-off for these calls is given here.

T1 sequence (P62937 whole entry, looked up): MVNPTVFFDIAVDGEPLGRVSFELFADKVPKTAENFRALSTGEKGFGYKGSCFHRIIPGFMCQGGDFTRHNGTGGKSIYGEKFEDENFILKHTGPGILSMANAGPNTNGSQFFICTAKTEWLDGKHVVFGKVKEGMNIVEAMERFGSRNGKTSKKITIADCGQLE

As to `COc1cc(C(C(=O)NC2CCCCC2)N(C(=O)Cc2c[nH]c3ccccc23)c2ccc(C(C)C)cc2)cc(OC)c1OC` (stereo unspecified), the Activity entry in the data set with Mus musculus [1] was “Non-toxic”; in the data set on Hepatitis C virus [7], “tde”; in the data set on Hepatitis C virus [15], “tde”; in the data set with Hepatitis C virus [16], “tde”; in [20], “Non-toxic”. Further, the result in the data set listed under Mus musculus [2], in the data set listed under Mus musculus [4] and in the data set filed under Mus musculus [14] was Active. In addition, the inhibition result (in the data set with Hepatitis C virus [3]; in [5]; in the data set on Hepatitis C virus [8]; in data set [10]; with Hepatitis C virus [11]; in the data set with Hepatitis C virus [12]) was “Active” in each case. Also, the inhibition entry (in the data set on Hepatitis C virus [17]; in data set [18]; in the data set on Hepatitis C virus [19]; in the data set with Hepatitis C virus [21]) was “Active” throughout. The EC50 in the data set on Hepatitis C virus [6] was 5.2 µM. The inhibition result in the data set listed under Mus musculus [9] is “inactive”. The CC50 at 72 h in data set [13] came to 22.3 µM.

For orientation: EC50 means the concentration giving half of the maximal effect. For orientation: CC50 means the concentration that lowers cell viability or growth by half.

These data come from ChEMBL document CHEMBL3751796, “Structure-Based Discovery of Novel Cyclophilin A Inhibitors for the Treatment of Hepatitis C Virus Infections” (J Med Chem, 2015).
